# Beta2AR agonist: human beta-2 adrenergic receptor agonism by FAP; Am2.2-beta2AR cells, FAP receptor internalization, flow cytometry; 340,000 compounds, 0.43% hits; P07550; response, % (no concentration beside the values);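 active means response above a set limit, near 3 SD of response in nonfluorescent compounds, cut at about 42% in these data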
# Target sequence (P07550 whole entry, looked up): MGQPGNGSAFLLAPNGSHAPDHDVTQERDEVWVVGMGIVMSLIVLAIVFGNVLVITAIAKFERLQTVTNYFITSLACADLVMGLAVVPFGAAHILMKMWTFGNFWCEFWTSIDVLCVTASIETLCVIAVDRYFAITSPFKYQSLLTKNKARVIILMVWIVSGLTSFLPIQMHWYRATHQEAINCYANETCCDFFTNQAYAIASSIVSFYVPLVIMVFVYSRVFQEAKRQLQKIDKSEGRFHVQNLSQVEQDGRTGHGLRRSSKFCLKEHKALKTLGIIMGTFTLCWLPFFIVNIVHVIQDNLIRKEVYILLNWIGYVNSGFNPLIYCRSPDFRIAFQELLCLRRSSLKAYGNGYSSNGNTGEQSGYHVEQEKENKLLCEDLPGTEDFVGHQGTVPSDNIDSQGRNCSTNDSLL
# ABHD5-PLIN5 inh: inhibitors of human ABHD5-perilipin-5 interaction; 360,000 compounds, 0.78% hits; Q00G26+Q8WTS1; AID 602281; inhibition, % at 4 µM; Split G. princeps luciferase complementation, luminescence, 4 h;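 active means inhibition above the mean inhibition across every tested compound plus 3 SD, cut at about 22% in these data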
# UHRF1 binding: blocks human UHRF1 binding to methylated DNA; Q96T88; UHRF1 binding to methylated oligo, TR-FRET; inhibition, % at 4.4 µM; 370,000 compounds, 0.75% hits; in the data active means inhibition above about 21%;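 further: UHRF1 SRA domain binding a hemimethylated CpG hairpin DNA probe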
# MBD2 inh: blocks human MBD2 binding to methylated DNA | AID 686964 | Q9UBB5 | 370,000 compounds, 0.31% hits | TR-FRET, MBD2 binding to methylated oligonucleotide | inhibition, % at 4.4 µM; in the data active means inhibition above about 13%
# Arrestin-AP2 inh: blocks beta-arrestin peptide binding to AP2 adaptin; 340,000 compounds, 0.31% hits; AID 504490; inhibition, % at 10 µM; FITC-arrestin peptide / GST-AP2 beads, flow cytometry; AP2 beta2 appendage carries R879A mutation;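 active means inhibition above a set limit, near 3 SD of compounds lacking own fluorescence, cut at about 54% in these data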
#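 System: GST-AP2 R879A glutathione beads. Medium: PBS with 0.05% Tween 20 and 0.1% BSA. Also added: FITC-arrestin peptide, 50 nM. Incubation: 12 min plus 1 h, RT. Measured by: high-throughput flow cytometry of beads, ex 488, em 535 nm. Evaluation: percent drop in bead-associated FITC signal.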
# Rin1 Abl inh: human Rin1-Abl interaction inhibition; P00519+Q13671; TR-FRET Rin1/Abl binding, biochemical; AID 588664; inhibition, % at 7.35 µM; 360,000 compounds, 0.4% hits; in the data active means inhibition above about 5%, passing the limit was not always enough
# Arr AP2 CP1: blocks beta-arrestin peptide binding to human AP2; shares compounds with Arrestin-AP2 inh; GST-AP2 beads, FITC arrestin peptide binding, flow cytometry; GST-fused beta2-adaptin appendage, R879A mutant; inhibition, % at 10 µM; 1,300 compounds, 2% hits; AID 504908;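 active means inhibition above a set limit, roughly 3 SD of non-fluorescent compound noise, cut at about 38% in these data; inactive means inhibition at or below that limit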;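 further: loss of bead fluorescence from 50 nM FITC arrestin peptide bound to appendage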
# GST GSH counter: disrupts GST binding to glutathione beads, arrestin-AP2 artifact. shares compounds with Arrestin-AP2 inh. GST-fluorescein binding to GSH beads, fluorescence, counter-screen. inhibition, % at 10 µM. 1,300 compounds, 2% hits;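 active means inhibition above 50%, about 3 SD of the inhibition seen with non-fluorescent compounds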;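 further: fluorescein maleimide labelled GST captured on 4 micron glutathione beads; higher means more loss of bead fluorescence from quenching or blocked binding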
# A number is an active result; i = inactive; nt = no result given. Rows were chosen to be rich in hits. Some 2.5% of all compounds tested hit in one or more screens of this group.
SMILES,Beta2AR agonist,ABHD5-PLIN5 inh,UHRF1 binding,MBD2 inh,Arrestin-AP2 inh,Rin1 Abl inh,Arr AP2 CP1,GST GSH counter
CCOc1ccc(NC(=O)Nc2cnccn2)cc1,i,i,i,i,i,i,i,i
O=C(NCc1ccc(Cl)c(Cl)c1)O[C@H]1CC[C@@]23CCCN2C(=O)CCC[C@H]3C1,nt,nt,i,i,nt,nt,nt,nt
Cc1ccc(-c2nc(NC(=O)c3ccc(S(=O)(=O)N(CCC#N)CCC#N)cc3)sc2-c2ccccc2)cc1,i,i,i,i,63.0,i,i,i
CCOc1ccc(NC(=S)N2CCN(S(=O)(=O)c3ccccc3)CC2)cc1,i,i,i,i,57.7,i,i,i
COc1ccc(S(=O)(=O)NCCC(=O)N2CCCC2)cc1N(C)S(C)(=O)=O,i,i,i,i,55.9,i,i,i
CCOC(=O)C1=C(COC(=O)C(CC)c2ccccc2)NC(=O)NC1C (stereo not drawn),i,i,i,i,67.2,i,i,i
O=C(Nc1ccc(Br)cc1)c1cccc(S(=O)(=O)Nc2ccccn2)c1,i,i,i,i,i,i,nt,nt
Cn1cnnc1SCc1ccc(C(=O)NN)cc1,i,i,i,i,i,i,nt,nt
Cc1nc2ccc(S(=O)(=O)NCC(=O)NCc3ccccc3C)cc2s1,nt,nt,i,i,nt,nt,nt,nt
Cc1cccc(OCCNc2cc(N3CCN(C)CC3)ccc2[N+](=O)[O-])c1,i,i,i,i,i,i,nt,nt
CCOC(=O)C1=C(COC(=O)C(CC)Oc2ccccc2)NC(=O)NC1C (stereo not drawn),i,i,i,i,i,i,i,i
O=C(Nc1ccc(NC(=S)NC(=O)c2ccccc2Cl)cc1)c1cccc(Cl)c1,i,i,i,i,59.1,i,i,i
O=C(c1cnn2c(C(F)(F)F)cc(-c3ccccc3)nc12)N1CCCc2ccccc21,i,i,i,i,i,i,i,i
COc1ccc(Nc2nc(N/N=C/c3ccc(N(C)C)cc3)nc(C)c2[N+](=O)[O-])cc1,i,i,i,i,102.6,i,i,i
C=C(C)Cn1c(SCC(=O)N/N=C(\C)c2ccc([N+](=O)[O-])cc2)nnc1-c1ccc(Br)cc1,nt,nt,i,i,nt,nt,nt,nt
CCC1CCCCN1CCCNC(=O)C1CCC(=O)N1Cc1ccc(C)cc1 (stereo not drawn),i,i,i,i,i,i,i,i
O=C(c1ccc(S(=O)(=O)NCc2ccco2)cc1)N1CCCC1,i,i,i,i,i,i,nt,nt
O=C(Nc1ccc(F)cc1)OCc1cn(Cc2cccc(Cl)c2)nn1,nt,nt,i,i,nt,nt,nt,nt
COc1ccc(-n2c(COc3ccccc3)nnc2SCC(=O)Nc2ccc3c(c2)OCCO3)cc1,nt,nt,i,i,nt,nt,nt,nt
O=C(N/N=C1\C/C(=N\NC(=O)c2ccncc2)c2ccccc21)c1ccncc1,i,i,i,i,i,i,nt,nt
CCOC(=O)C1=C(COC(=O)CCCOc2ccccc2)NC(=O)NC1C (stereo not drawn),i,i,i,i,i,i,i,i
COCCCNc1nc2cc(OC)c(OC)cc2c2nc(-c3ccccc3)nn12,i,i,i,i,i,i,nt,nt
COc1cccc(NC(=O)c2nn(C)c3c2CS(=O)(=O)c2ccccc2-3)c1,i,i,i,i,i,i,nt,nt
Cc1ccc(-c2c(NC(=O)c3ccccc3)nc3ncccn23)cc1,nt,nt,i,i,nt,nt,nt,nt
CCOc1ccc2[nH]c(=O)c(CN(Cc3ccco3)Cc3nnnn3Cc3ccccc3)cc2c1,i,i,i,i,i,i,nt,nt
SMILES,Beta2AR agonist,ABHD5-PLIN5 inh,UHRF1 binding,MBD2 inh,Arrestin-AP2 inh,Rin1 Abl inh,Arr AP2 CP1,GST GSH counter
O=C(Cn1nc(Cl)nc1Cl)c1ccccc1,i,i,i,i,54.9,i,i,i
Cc1ccc(CN2C(=O)CCC2C(=O)NCc2ccco2)cc1 (stereo not drawn),i,i,i,i,92.3,i,i,i
Cc1c(Cc2ccccc2)c(=O)oc2c(C)c(OCC(=O)Nc3ccc(C#N)cc3)ccc12,i,i,i,i,i,i,nt,nt
Cc1ccc(CN2C(=O)CCC2C(=O)NCCN2CCN(c3cccc(Cl)c3)CC2)cc1 (stereo not drawn),i,i,i,i,i,i,i,i
Cc1cnc(C(=O)OCC(=O)c2ccc(C3CCCCC3)cc2)cn1,i,i,i,i,57.0,i,i,i
CCn1nc(NS(=O)(=O)c2ccccc2)c2cc3cc(C)ccc3nc21,i,i,i,i,62.4,i,i,i
Cc1cccn2cc(-c3ccc(NC(=O)Cc4ccccc4)cc3)nc12,i,i,i,i,95.9,i,i,i
Cc1cc(C(=O)Nc2cccc(S(=O)(=O)N3CCOCC3)c2)c2ccccc2n1,i,i,i,i,i,i,i,i
NC(=O)c1cnn2c(-c3cccc(C(F)(F)F)c3)ccnc12,i,i,i,i,67.6,i,i,i
COc1cc2c(cc1NC(=O)Cc1ccc(C)cc1)oc1ccccc12,i,i,i,i,i,i,i,i
O=C(CCN1C(=O)c2ccccc2C1=O)Oc1ccc2ccccc2c1,i,i,i,i,i,i,nt,nt
COC(=O)[C@]12C[C@H](CC(=O)N3CCSCC3)C(=O)N(Cc3cccc4ccccc34)C1=C[C@H](COCc1ccccc1)O[C@@H]2C,nt,nt,i,i,nt,nt,nt,nt
O=C(CSc1nnc(-c2ccc(O)cc2)n1Cc1ccco1)c1ccccc1,i,i,i,i,i,i,nt,nt
Cc1cc(NC(=O)c2cnn3c(C(F)F)cc(-c4ccccc4)nc23)no1,i,i,i,i,i,i,i,i
COc1cc2c(cc1NC(=O)CSc1ccc(C)cc1)oc1ccccc12,i,i,i,i,i,i,i,i
CC(C)c1nnc(NC(=O)c2nc(S(=O)(=O)Cc3ccccc3F)ncc2Cl)s1,nt,nt,i,i,nt,nt,nt,nt
CCC[C@H]1[C@@H](NC(=O)C2CCCCC2)CC[C@@]23CCCN2C(=O)CCC[C@@H]13,nt,nt,i,i,nt,nt,nt,nt
N#Cc1cn(-c2ccccc2)nc1C(=O)c1ccccc1,i,i,i,i,83.0,i,i,i
COc1cc2c(cc1NC(=O)C(C)Sc1ccc(C)cc1)oc1ccccc12 (stereo not drawn),i,i,i,i,i,i,i,nt
O=C1/C(=C/c2ccc(C(=O)O)cc2)CCC/C1=C\c1ccc(C(=O)O)cc1,i,i,i,i,i,i,nt,nt
Fc1ccccc1-c1n[nH]c(=S)n1N=Cc1ccc(OCc2ccccc2)cc1,nt,nt,i,i,nt,nt,nt,nt
COC(=O)c1ccccc1NC(=O)CSc1nnnn1CC(=O)O,i,i,i,i,i,i,nt,nt
COc1cc(C(C2C(=O)CC(C)(C)CC2=O)C2C(=O)CC(C)(C)CC2=O)ccc1O,i,i,i,i,i,i,nt,nt
Oc1c(CNc2ccccc2)cc(COCc2ccccc2)c2cccnc12,i,i,i,i,55.4,i,i,i

# Source: PubChem BioAssay
